Bioassay records: PubChem BioAssay, The Scripps Research Institute Molecular Screening Center
Hits are enriched below; roughly 3.3% of the tested compounds scored in any of these assays.
UHRF1 binding: UHRF1 methyl-DNA binding inhibition; Q96T88; UHRF1 binding to methylated oligo, TR-FRET; inhibition, % at 4.4 µM; hit rate 0.75% among 370,000; in the data active = inhibition above about 21%;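 note: UHRF1 SRA domain binding a hemimethylated CpG hairpin DNA probe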
SIAE inh: blocks human sialic acid acetylesterase; inhibition, % at 9.66 µM; Q9HAT2; hit rate 0.69% among 370,000; SIAE FP-Rh probe binding, fluorescence polarization;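 active = inhibition above a cutoff: mean of compounds within the control limits plus 3 SD of those, cut at about 17% in these data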
TDP2 inh: TDP2 (human) inhibition, absorbance primary screen; O95551; recombinant TDP2, T5PNP hydrolysis, p-nitrophenol absorbance 415 nm; inhibition, % at 12.8 µM; hit rate 0.34% among 370,000;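 active = inhibition above the mean of all tested compounds plus 3 SD, set per campaign, cut at about 25% in these data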
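Evaluation: % inhibition relative to enzyme-containing and enzyme-free wells. Material: recombinant human TDP2. Benchmarks: enzyme-free and DMSO wells. Timing: enzyme reaction with compound for 2 h at 37 °C. Compound dosing: 12.8 µM only. Measured by: p-Nitrophenol epi absorbance. Reagent: T5PNP substrate at 5 mM, a TopII-DNA adduct mimic. Replication: single well per compound.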
MBD2 DNA inh: blocks human MBD2 binding to methylated DNA. AID 686964. inhibition, % at 4.4 µM. hit rate 0.31% among 370,000. TR-FRET, MBD2 binding to methylated oligonucleotide. Q9UBB5; in the data active = inhibition above about 13%
Target sequence (Q9UBB5 whole entry, looked up): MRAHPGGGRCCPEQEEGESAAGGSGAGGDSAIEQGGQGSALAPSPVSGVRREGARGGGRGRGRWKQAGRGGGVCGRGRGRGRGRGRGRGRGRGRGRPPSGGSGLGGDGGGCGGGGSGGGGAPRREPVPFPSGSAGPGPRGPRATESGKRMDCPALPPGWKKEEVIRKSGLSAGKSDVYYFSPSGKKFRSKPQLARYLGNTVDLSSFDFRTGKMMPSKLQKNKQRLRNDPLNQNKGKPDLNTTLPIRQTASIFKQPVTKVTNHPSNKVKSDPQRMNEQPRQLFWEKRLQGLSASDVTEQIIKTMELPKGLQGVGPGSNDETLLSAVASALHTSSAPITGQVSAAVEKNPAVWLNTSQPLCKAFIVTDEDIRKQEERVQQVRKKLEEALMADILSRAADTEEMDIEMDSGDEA
LEDGF integ inh: blocks HIV-1 LEDGF/p75-dependent DNA integration; inhibition, % at 3.7 µM; hit rate 0.64% among 370,000; TR-FRET IN-LEDGF/p75 DNA integration, Eu/Cy5;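 active = inhibition above the screen-wide mean plus 3 SD, cut at about 13% in these data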;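 note: signal is the Cy5 over europium emission ratio at 671 and 618 nm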
PRMT1 FP inh: blocks human protein arginine methyltransferase 1 | inhibition, % at 2.79 µM | hit rate 1.3% among 370,000 | recombinant PRMT1, activity-based probe fluorescence polarization;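 active = inhibition above about 21% made by adding two undisclosed values, limit read from the data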
PRMT1 inh conf: PRMT1 (human) inhibition, FP confirmation | inhibition, % at 2.79 µM | hit rate 42% among 3,300 | shares compounds with PRMT1 FP inh | recombinant His-PRMT1, activity-based probe fluorescence polarization;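 active = mean inhibition across replicates above the hit cutoff derived for the earlier primary screen, cut at about 22% in these data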
Of the large screens only hits and unclear results are named; the others gave an inactive call (follow-up assays come after a bar, where shown).

COc1cccc(-c2nnc(SCc3cc(C)ccc3C)n2Cc2ccco2)c1	none
O=C(C1CCN(C2CC(=O)N(Cc3ccccc3)C2=O)CC1)N1CCCCCC1 (stereo not given)	PRMT1 FP inh 57 | PRMT1 inh conf inactive
CC(=O)c1cc(-c2ccc([N+](=O)[O-])cc2)c(=O)n2c1CCC2	none
COc1ccccc1C(=O)OCC(=O)c1ccc(CNC(C)=O)s1	none
CSCCC(c1nc2ccccc2[nH]1)n1c(=O)c(-c2ccco2)nc2ccccc21 (stereo not given)	PRMT1 FP inh 45 | PRMT1 inh conf inactive
COC(=O)[C@]12C[C@H](CC(=O)NCCCCc3ccccc3)C(=O)N(Cc3ccco3)C1=C[C@H](C(C)C)O[C@@H]2C1CC1	none
Cc1cc(C)cc(N(CC(=O)NC2CCC(C)CC2)S(=O)(=O)c2ccc(C)c(C)c2)c1 (stereo not given)	none
CC(=O)Oc1cccc(N2C(=O)C3C4C=CC(C4=C(C)C)C3C2=O)c1 (stereo not given)	PRMT1 FP inh 64 | PRMT1 inh conf inactive
O=[N+]([O-])c1ccc2nc(-c3cccnc3)[nH]c2c1	none
COc1cc(O)c(C=NN2C(=O)CSC2=S)c(OC)c1	PRMT1 FP inh 27 | PRMT1 inh conf 32
CC#CC(=O)N1CCC(Oc2cccc(C(=O)NCc3ccccn3)c2)CC1	PRMT1 FP inh 74 | PRMT1 inh conf inactive
Cc1ccc(-n2c(SCC(=O)C(C)(C)C)nnc2-c2cccc(C)c2)cc1	none
Cc1nn(-c2ccccc2)c2c1C(c1ccco1)C(C#N)=C(N)O2 (stereo not given)	none
O=C1C(=O)N(Cc2ccc(-c3ccc(Cl)nc3)cc2)c2ccc(OC(F)(F)F)cc21	none
CCOC(=O)[C@]12CCCCC/C=C\1N(CCc1ccc(Cl)cc1)C(=O)[C@H]2CC(=O)NCc1ccc(C)o1	none
O=C(CC1Sc2ncnn2C1=O)Nc1ccc(Br)cc1 (stereo not given)	PRMT1 FP inh 52.6 | PRMT1 inh conf 53.5
CC(=O)Nc1ccc2sn(-c3ccccc3)c(=O)c2c1	PRMT1 FP inh 77 | PRMT1 inh conf 89
Cc1ccccc1N1C(=O)CC(Sc2nnc(-c3ccccc3)o2)C1=O (stereo not given)	PRMT1 FP inh 83 | PRMT1 inh conf 68
Cn1c(SCc2nnc(-c3ccccc3Br)o2)nc2sc3c(c2c1=O)CCC3	PRMT1 FP inh 29.4 | PRMT1 inh conf inactive
O=S(=O)(Nc1cccnc1Cl)c1ccc(F)cc1	none
CCCCCNC(=O)C(c1ccccc1F)n1c(=O)c(-c2ccco2)nc2ccccc21 (stereo not given)	PRMT1 FP inh 31 | PRMT1 inh conf 25
Cc1ccccc1CSCC1Nc2ccc(C(=O)NCCc3ccccc3)cc2NC1=O (stereo not given)	PRMT1 FP inh 49.2 | PRMT1 inh conf 65.0
O=C(COc1ccccc1)Nc1nc(-c2ccncc2)cs1	PRMT1 FP inh 35 | PRMT1 inh conf 34
OCCN(CCO)c1nc(N2CCCCC2)c2nc(N(CCO)CCO)nc(N3CCCCC3)c2n1	PRMT1 FP inh 57 | PRMT1 inh conf 75
Cc1c(C(=O)N(C)C)sc2nc(-c3ccccn3)[nH]c(=O)c12	none
CNC(=O)c1nnsc1S(=O)c1ccc(Cl)cc1 (stereo not given)	PRMT1 FP inh 77 | PRMT1 inh conf 76
CCOC(=O)[C@@]12CCCC3=C1N(CCC3)C(=O)[C@H]2CC(=O)NCCc1ccccc1OC	none
CCCCNC(=O)CS(=O)Cc1nc(-c2cccs2)oc1C (stereo not given)	none
Cc1ccc(N2C(=O)C3C4C=CC(CNC(=S)Nc5cccc(Cl)c5)(O4)C3C2=O)cc1 (stereo not given)	PRMT1 FP inh 90 | PRMT1 inh conf 53
COc1cc(NC(=O)CSc2ncnc3sc4c(c23)CCCC4)c(C(=O)O)cc1OC	PRMT1 FP inh 32 | PRMT1 inh conf inactive
O=C(OCCN1C(=O)c2cccc3c(N4CCOCC4)ccc(c23)C1=O)c1ccc(Cl)cc1	PRMT1 FP inh 29 | PRMT1 inh conf inactive
COC(=O)c1ccc2c(c1O)C(=O)c1ccccc1C2=O	none
COc1ccc(-c2csc(NC3=NCCCCC3)n2)cc1	none
O=C(NCCN1CCC(Cc2ccccc2)CC1)C1CCCN(S(=O)(=O)c2cccs2)C1 (stereo not given)	none
